Reference: ChEMBL document CHEMBL1255466, “Nucleotide selectivity of antibiotic kinases” (Antimicrob Agents Chemother, 2010)

Experiments:
[1] = Inhibition of APH(3')-3a by PK/LDH-coupled assay
Method in brief: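 N-terminally His6-tagged kinase, purified on Ni-NTA. Antibiotic at saturating level, preincubated 5 min at 37°C. Started with ATP or GTP held at Km. AMPPNP or GMPPNP added as 2-fold dilutions. NADH oxidation read at 340 nm over 5 min. IC50 fitted, then converted to Ki.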

[2] = Ratio of Kcat to Km for macrolide 2'-phosphotransferase 1 by PK/LDH-coupled assay
Method in brief: (§1)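 Macrolide substrate was varied in the PK/LDH-coupled system (HEPES pH 7.5, KCl, MgCl2, NADH, PEP), with fixed 0.2 mM GTP as donor. Antibiotic was preincubated with enzyme 5 min at 37°C, the reaction was started with nucleotide, and NADH oxidation was read at 340 nm for 5 min. Initial rates were fitted to Michaelis-Menten, or to a substrate-inhibition equation where it applied.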

[3] = Activity at macrolide 2'-phosphotransferase 1 by PK/LDH-coupled assay; method in brief: as §1
[4] = Ratio of Kcat to Km for macrolide 2'-phosphotransferase 1 by PK/LDH-coupled assay in presence of GTP
Method in brief: (§2)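 His6-tagged kinase purified by Ni-NTA. […] Nucleotide (ATP or GTP) was varied to start; A340 followed 5 min. Linear initial rates were fitted by nonlinear least squares.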

[5] = Activity at macrolide 2'-phosphotransferase 1 by PK/LDH-coupled assay in presence of GTP; method in brief: as §2
[6] = Activity at macrolide 2'-phosphotransferase 1 by PK/LDH-coupled assay in presence of ATP; method in brief: as §2
[7] = Ratio of Kcat to Km for macrolide 2'-phosphotransferase 1 by PK/LDH-coupled assay in presence of ATP; method in brief: as §2
[8] = Inhibition of macrolide 2'-phosphotransferase 1 by PK/LDH-coupled assay
[9] = Ratio of Kcat to Km for APH(3')-3a by PK/LDH-coupled assay in presence of ATP; method in brief: as §2
[10] = Activity at APH(3')-3a by PK/LDH-coupled assay in presence of ATP; method in brief: as §2

Row | Compound | kcat/Km [2] | Km [3] | kcat [3] | other results
1 | Nc1nc2c(ncn2[C@@H]2O[C@H](COP(=O)(O)OP(=O)(O)NP(=O)(O)O)[C@@H](O)[C@H]2O)c(=O)[nH]1 [PHOSPHOAMINOPHOSPHONIC ACID GUANYLATE ESTER] |  |  |  | Ki [1]: Not Active
2 | SPIRAMYCIN | 4.19 ×10² /s/M | 478 µM | 0.2 s⁻¹ | 
3 | CC[C@H]1OC(=O)[C@H](C)[C@@H](O[C@H]2C[C@@](C)(OC)[C@@H](O)[C@H](C)O2)[C@H](C)[C@@H](O[C@@H]2O[C@H](C)C[C@H](N(C)C)[C@H]2O)[C@](C)(O)C[C@@H](C)C(=O)[C@H](C)[C@@H](O)[C@]1(C)O | 7.52 ×10³ /s/M | 37.2 µM | 0.279 s⁻¹ | kcat/Km [4]: 1.07 ×10⁴ /s/M; Km [5]: 59.2 µM; kcat [5]: 0.634 s⁻¹; Km [6]: 1890 µM; kcat [6]: 0.022 s⁻¹; kcat/Km [7]: 1.16 ×10¹ /s/M
4 | CC[C@H]1OC(=O)[C@H](C)C(=O)[C@H](C)[C@@H](O[C@@H]2O[C@H](C)C[C@H](N(C)C)[C@H]2O)[C@](C)(OC)C[C@@H](C)C(=O)[C@H](C)[C@H]2N(CCCCn3cnc(-c4cccnc4)c3)C(=O)O[C@]12C | 2.07 ×10⁴ /s/M | 7.4 µM | 0.152 s⁻¹ | Ki [8]: 0.622 mM
5 | CC[C@H]1OC(=O)[C@H](C)[C@@H](O[C@H]2C[C@@](C)(OC)[C@@H](O)[C@H](C)O2)[C@H](C)[C@@H](O[C@@H]2O[C@H](C)C[C@H](N(C)C)[C@H]2O)[C@](C)(OC)C[C@@H](C)C(=O)[C@H](C)[C@@H](O)[C@]1(C)O | 6.77 ×10³ /s/M | 45.9 µM | 0.311 s⁻¹ | 
6 | Nc1ncnc2c1ncn2[C@@H]1O[C@H](COP(=O)(O)OP(=O)(O)NP(=O)(O)O)[C@@H](O)[C@H]1O |  |  |  | Ki ([1]; read-out: Ki): 14.2 µM; Ki [8]: Not Active
7 | CC[C@H]1OC(=O)C[C@@H](O)[C@H](C)[C@@H](O[C@@H]2O[C@H](C)[C@@H](O[C@H]3C[C@@](C)(O)[C@@H](O)[C@H](C)O3)[C@H](N(C)C)[C@H]2O)[C@@H](CC=O)C[C@@H](C)C(=O)/C=C/C(C)=C/[C@@H]1CO[C@@H]1O[C@H](C)[C@@H](O)[C@@H](OC)[C@H]1OC | 1.33 ×10³ /s/M | 131 µM | 0.174 s⁻¹ | 
8 | NC[C@@H]1O[C@H](O[C@H]2[C@@H](O)[C@H](O[C@@H]3[C@@H](O)[C@H](N)C[C@H](N)[C@H]3O[C@H]3O[C@H](CN)[C@@H](O)[C@H](O)[C@H]3N)O[C@@H]2CO)[C@H](N)[C@@H](O)[C@@H]1O |  |  |  | kcat/Km [9]: 1.5 ×10⁵ /s/M; Km [10]: 10.6 µM; kcat [10]: 1.59 s⁻¹
9 | CC[C@H]1OC(=O)[C@H](C)[C@@H](O[C@H]2C[C@@](C)(OC)[C@@H](O)[C@H](C)O2)[C@H](C)[C@@H](O[C@@H]2O[C@H](C)C[C@H](N(C)C)[C@H]2O)[C@](C)(O)C[C@@H](C)CN(C)[C@H](C)[C@@H](O)[C@]1(C)O | 1.05 ×10⁴ /s/M | 27.7 µM | 0.292 s⁻¹ | 
